From article PMC9660540 (Clinical Cancer Research, 2022)

Assays:
[1] = healthy volunteers; ref [32]; cited from earlier work
NSCLC (post-IO) = test: Tumor response; type: in vivo, human
[2] = Causally related adverse events, phase Ia/Ib study in patients with solid tumors; type: in vivo, human
Procedure, shortened: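 Expansion cohorts received nanosuspension at 100 mg once daily. The safety set was all patients given ≥1 dose, classified by the treatment actually received. Treatment was delayed or reduced for grade ≥3 or clinically significant nonhematologic toxicity.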

Cc1cc(-c2nnc(N)nc2-c2ccc(F)cc2)cc(Cl)n1 [AZD4635]
AUC of capsule formulation compared with nanosuspension, higher by [1]: ~10%
Cmax of capsule formulation compared with nanosuspension, higher by [1]: approximately 27%
Best response of SD (NSCLC (post-IO); NSCLC): 5 (33.3%) n (%)
Disease control at 22 Weeks, Yes (NSCLC (post-IO); NSCLC Post-IO): 1 (6.7%) n (%)
Causally related AE grade ≥3: ALT increased ([2]; CRC IO-naïve): 0 n (%)
Causally related AE grade ≥3: Abdominal pain ([2]; CRC IO-naïve): 0 n (%)
Causally related AE grade ≥3: Anemia ([2]; CRC IO-naïve): 0 n (%)
Causally related AE grade ≥3: Arthralgia ([2]; CRC IO-naïve): 0 n (%)
Causally related AE grade ≥3: Blood creatinine increased ([2]; CRC IO-naïve): 0 n (%)
Causally related AE grade ≥3: CRP increased ([2]; CRC IO-naïve): 0 n (%)
Causally related AE grade ≥3: Dermatitis psoriasiform ([2]; CRC IO-naïve): 0 n (%)
Causally related AE grade ≥3: Diarrhea ([2]; CRC IO-naïve): 0 n (%)
Causally related AE grade ≥3: Dizziness ([2]; CRC IO-naïve): 0 n (%)
Causally related AE grade ≥3: Dyspnea ([2]; CRC IO-naïve): 0 n (%)
Causally related AE grade ≥3: Fatigue ([2]; CRC IO-naïve): 1 (4.0) n (%)
Causally related AE grade ≥3: Headache ([2]; CRC IO-naïve): 0 n (%)
Causally related AE grade ≥3: Hyperglycemia ([2]; CRC IO-naïve): 0 n (%)
Causally related AE grade ≥3: Hypertension ([2]; CRC IO-naïve): 0 n (%)
Causally related AE grade ≥3: Hypophosphatemia ([2]; CRC IO-naïve): 0 n (%)
Causally related AE grade ≥3: Insomnia ([2]; CRC IO-naïve): 0 n (%)
Causally related AE grade ≥3: Lipase increased ([2]; CRC IO-naïve): 0 n (%)
Causally related AE grade ≥3: Lymphocyte count decreased ([2]; CRC IO-naïve): 0 n (%)
Causally related AE grade ≥3: Myositis ([2]; CRC IO-naïve): 0 n (%)
Causally related AE grade ≥3: Nausea ([2]; CRC IO-naïve): 0 n (%)
Causally related AE grade ≥3: Neutrophil count decreased ([2]; CRC IO-naïve): 0 n (%)
Causally related AE grade ≥3: Obliterative bronchiolitis ([2]; CRC IO-naïve): 0 n (%)
Causally related AE grade ≥3: Rash ([2]; CRC IO-naïve): 0 n (%)
Causally related AE grade ≥3: Sudden death ([2]; CRC IO-naïve): 1 (4.0) n (%)
Causally related AE grade ≥3: Type I diabetes mellitus ([2]; CRC IO-naïve): 0 n (%)
Causally related AE grade ≥3: Vomiting ([2]; CRC IO-naïve): 1 (4.0) n (%)
≥Grade 3 causally related AE ([2]; CRC IO-naïve): 3 (12.0) n (%)
Causally related AE grade ≥3: ALT increased ([2]; NSCLC Post-IO): 0 n (%)
Causally related AE grade ≥3: Abdominal pain ([2]; NSCLC Post-IO): 0 n (%)
Causally related AE grade ≥3: Anemia ([2]; NSCLC Post-IO): 0 n (%)
Causally related AE grade ≥3: Arthralgia ([2]; NSCLC Post-IO): 0 n (%)
Causally related AE grade ≥3: Blood creatinine increased ([2]; NSCLC Post-IO): 0 n (%)
Causally related AE grade ≥3: CRP increased ([2]; NSCLC Post-IO): 0 n (%)
Causally related AE grade ≥3: Dermatitis psoriasiform ([2]; NSCLC Post-IO): 0 n (%)
Causally related AE grade ≥3: Diarrhea ([2]; NSCLC Post-IO): 0 n (%)
Causally related AE grade ≥3: Dizziness ([2]; NSCLC Post-IO): 0 n (%)
Causally related AE grade ≥3: Dyspnea ([2]; NSCLC Post-IO): 0 n (%)
Causally related AE grade ≥3: Fatigue ([2]; NSCLC Post-IO): 1 (5.9) n (%)
Causally related AE grade ≥3: Headache ([2]; NSCLC Post-IO): 0 n (%)
Causally related AE grade ≥3: Hyperglycemia ([2]; NSCLC Post-IO): 0 n (%)
Causally related AE grade ≥3: Hypertension ([2]; NSCLC Post-IO): 0 n (%)
Causally related AE grade ≥3: Hypophosphatemia ([2]; NSCLC Post-IO): 0 n (%)
Causally related AE grade ≥3: Insomnia ([2]; NSCLC Post-IO): 0 n (%)
Causally related AE grade ≥3: Lipase increased ([2]; NSCLC Post-IO): 0 n (%)
Causally related AE grade ≥3: Lymphocyte count decreased ([2]; NSCLC Post-IO): 0 n (%)
Causally related AE grade ≥3: Myositis ([2]; NSCLC Post-IO): 0 n (%)
Causally related AE grade ≥3: Nausea ([2]; NSCLC Post-IO): 0 n (%)
Causally related AE grade ≥3: Neutrophil count decreased ([2]; NSCLC Post-IO): 0 n (%)
Causally related AE grade ≥3: Obliterative bronchiolitis ([2]; NSCLC Post-IO): 0 n (%)
Causally related AE grade ≥3: Rash ([2]; NSCLC Post-IO): 0 n (%)
Causally related AE grade ≥3: Sudden death ([2]; NSCLC Post-IO): 0 n (%)
Causally related AE grade ≥3: Type I diabetes mellitus ([2]; NSCLC Post-IO): 0 n (%)
Causally related AE grade ≥3: Vomiting ([2]; NSCLC Post-IO): 0 n (%)
≥Grade 3 causally related AE ([2]; NSCLC Post-IO): 1 (5.9) n (%)
Causally related AE grade ≥3: ALT increased ([2]; Other IO-naïve): 0 n (%)
Causally related AE grade ≥3: Abdominal pain ([2]; Other IO-naïve): 1 (5.3) n (%)
Causally related AE grade ≥3: Anemia ([2]; Other IO-naïve): 0 n (%)
Causally related AE grade ≥3: Arthralgia ([2]; Other IO-naïve): 0 n (%)
Causally related AE grade ≥3: Blood creatinine increased ([2]; Other IO-naïve): 0 n (%)
Causally related AE grade ≥3: CRP increased ([2]; Other IO-naïve): 0 n (%)
Causally related AE grade ≥3: Dermatitis psoriasiform ([2]; Other IO-naïve): 0 n (%)
Causally related AE grade ≥3: Diarrhea ([2]; Other IO-naïve): 1 (5.3) n (%)
Causally related AE grade ≥3: Dizziness ([2]; Other IO-naïve): 0 n (%)
Causally related AE grade ≥3: Dyspnea ([2]; Other IO-naïve): 0 n (%)
Causally related AE grade ≥3: Fatigue ([2]; Other IO-naïve): 2 (10.5) n (%)
Causally related AE grade ≥3: Headache ([2]; Other IO-naïve): 0 n (%)
Causally related AE grade ≥3: Hyperglycemia ([2]; Other IO-naïve): 0 n (%)
Causally related AE grade ≥3: Hypertension ([2]; Other IO-naïve): 2 (10.5) n (%)
Causally related AE grade ≥3: Hypophosphatemia ([2]; Other IO-naïve): 0 n (%)
Causally related AE grade ≥3: Insomnia ([2]; Other IO-naïve): 0 n (%)
Causally related AE grade ≥3: Lipase increased ([2]; Other IO-naïve): 0 n (%)
Causally related AE grade ≥3: Lymphocyte count decreased ([2]; Other IO-naïve): 0 n (%)
Causally related AE grade ≥3: Myositis ([2]; Other IO-naïve): 0 n (%)
Causally related AE grade ≥3: Nausea ([2]; Other IO-naïve): 0 n (%)
Causally related AE grade ≥3: Neutrophil count decreased ([2]; Other IO-naïve): 0 n (%)
Causally related AE grade ≥3: Obliterative bronchiolitis ([2]; Other IO-naïve): 0 n (%)
Causally related AE grade ≥3: Rash ([2]; Other IO-naïve): 0 n (%)
Causally related AE grade ≥3: Sudden death ([2]; Other IO-naïve): 0 n (%)
Causally related AE grade ≥3: Type I diabetes mellitus ([2]; Other IO-naïve): 0 n (%)
Causally related AE grade ≥3: Vomiting ([2]; Other IO-naïve): 0 n (%)
≥Grade 3 causally related AE ([2]; Other IO-naïve): 5 (26.3) n (%)
Causally related AE grade ≥3: ALT increased ([2]; Other Post-IO): 0 n (%)
